Calls of active or inactive are those of the source. No cut-off for these calls is given here.
Experiments:
[1] = system: Trypanosoma brucei; test: Antitrypanosomal activity against Trypanosoma brucei Lister 427 bloodstream form assessed as parasite growth inhibition at 50 uM after 72 hrs by SYBR Green assay relative to control; type: functional; conditions: for inhibition of growth at 50 µM: Lister 427, 72 h, read-out: GI
[2] = biological target: CYP3A4 (Homo sapiens, UniProt P08684); test: Inhibition of human microsomal CYP3A4 expressed in baculovirus infected BTI-TN-5B1-4 cells at 10 uM incubated for 30 mins by luciferase assay relative to control; type: ADME
CYP3A4, sequence (P08684 whole entry): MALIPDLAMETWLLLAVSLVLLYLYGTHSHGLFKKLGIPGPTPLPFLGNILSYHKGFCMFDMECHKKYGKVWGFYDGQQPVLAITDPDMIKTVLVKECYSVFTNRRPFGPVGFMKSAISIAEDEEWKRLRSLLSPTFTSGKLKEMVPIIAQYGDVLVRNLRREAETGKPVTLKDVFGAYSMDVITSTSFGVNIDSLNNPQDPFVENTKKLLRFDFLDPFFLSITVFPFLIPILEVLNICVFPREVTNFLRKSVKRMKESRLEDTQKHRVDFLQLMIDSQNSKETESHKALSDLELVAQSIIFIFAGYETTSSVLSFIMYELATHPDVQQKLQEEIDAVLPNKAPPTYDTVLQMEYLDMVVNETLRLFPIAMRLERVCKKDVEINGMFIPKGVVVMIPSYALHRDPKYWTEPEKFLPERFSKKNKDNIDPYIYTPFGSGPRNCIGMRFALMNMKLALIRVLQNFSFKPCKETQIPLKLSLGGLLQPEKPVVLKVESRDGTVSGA
Procedure, shortened: (§1)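 CYP1A2, 2C9, 2C19, 2D6 and 3A4 in microsomes from baculovirus-infected insect cells, each with a P450-Glo luminogenic substrate. Inhibition read as loss of light; single-point at 10 μM, triplicate.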

[3] = system: Trypanosoma cruzi; test: Antitrypanosomal activity against Trypanosoma cruzi amastigote form infected in human U2OS cells assessed as parasite growth inhibition at 50 uM after 72 hrs relative to control; type: functional; conditions: read-out: GI
Procedure, shortened: (§2)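 U2OS monolayers grown for 24 h, then infected with tissue-derived trypomastigotes of T. cruzi Y strain. Compounds were added 24 h after infection at 50 μM (single-point) or in dose-response, with 72 h exposure. Plates were fixed, stained and analysed by high-content imaging; activity was normalized to infected and non-infected controls. Means of at least two experiments; benznidazole as reference.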

[4] = Cytotoxicity against human U2OS cells assessed as viable cells at 50 uM after 72 hrs by MTT assay relative to control; type: cell-based; conditions: read-out: Activity
[5] = Cytotoxicity against human 786-O cells assessed as inhibition of mitochondrial viability at 10 uM after 6 hrs by CMXRos staining based assay relative to control; type: cell-based, 786-0; conditions: read-out: INH
Procedure, shortened: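 Mitochondrial toxicity monitored by MitoTracker Red CMXRos uptake and high-content imaging; compound at 10 μM, triplicate.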

[6] = biological target: CYP2D6 (Homo sapiens, UniProt P10635); test: Inhibition of human microsomal CYP2D6 expressed in baculovirus infected BTI-TN-5B1-4 cells at 10 uM incubated for 30 mins by luciferase assay relative to control; type: ADME; procedure, shortened: as §1
CYP2D6, sequence (P10635 whole entry): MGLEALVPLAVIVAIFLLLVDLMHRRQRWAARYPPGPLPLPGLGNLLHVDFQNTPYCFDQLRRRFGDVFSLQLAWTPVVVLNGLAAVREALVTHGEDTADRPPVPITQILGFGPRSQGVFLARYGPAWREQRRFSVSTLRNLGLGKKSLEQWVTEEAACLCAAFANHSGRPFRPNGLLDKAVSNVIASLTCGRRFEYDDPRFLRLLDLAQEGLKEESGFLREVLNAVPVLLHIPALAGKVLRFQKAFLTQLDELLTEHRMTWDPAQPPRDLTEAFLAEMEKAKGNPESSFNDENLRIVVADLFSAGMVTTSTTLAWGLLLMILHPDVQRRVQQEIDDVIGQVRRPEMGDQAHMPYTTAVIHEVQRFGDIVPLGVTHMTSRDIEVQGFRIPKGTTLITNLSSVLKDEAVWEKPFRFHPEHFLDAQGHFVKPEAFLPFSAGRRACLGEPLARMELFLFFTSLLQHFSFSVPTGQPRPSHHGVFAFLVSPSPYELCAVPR

[7] = Cytotoxicity against human THP1 cells assessed as viable cells at 100 uM after 72 hrs by MTT assay relative to control; type: cell-based, THP-1; conditions: read-out: Activity
Procedure, shortened: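 THP-1-derived macrophages exposed to compounds for 72 h, tested at 100 μM or in dose-response; viability read by MTT colorimetric assay.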

[8] = Cytotoxicity against human WI38 cells assessed as growth inhibition at 10 uM after 48 hrs by CellTiter-Glo assay relative to control; values are per cent of control; conditions: WI38 cells
[9] = biological target: CYP2C9 (Homo sapiens, UniProt P11712); test: Inhibition of human microsomal CYP2C9 expressed in baculovirus infected BTI-TN-5B1-4 cells at 10 uM incubated for 30 mins by luciferase assay relative to control; type: ADME; procedure, shortened: as §1
CYP2C9, sequence (P11712 whole entry): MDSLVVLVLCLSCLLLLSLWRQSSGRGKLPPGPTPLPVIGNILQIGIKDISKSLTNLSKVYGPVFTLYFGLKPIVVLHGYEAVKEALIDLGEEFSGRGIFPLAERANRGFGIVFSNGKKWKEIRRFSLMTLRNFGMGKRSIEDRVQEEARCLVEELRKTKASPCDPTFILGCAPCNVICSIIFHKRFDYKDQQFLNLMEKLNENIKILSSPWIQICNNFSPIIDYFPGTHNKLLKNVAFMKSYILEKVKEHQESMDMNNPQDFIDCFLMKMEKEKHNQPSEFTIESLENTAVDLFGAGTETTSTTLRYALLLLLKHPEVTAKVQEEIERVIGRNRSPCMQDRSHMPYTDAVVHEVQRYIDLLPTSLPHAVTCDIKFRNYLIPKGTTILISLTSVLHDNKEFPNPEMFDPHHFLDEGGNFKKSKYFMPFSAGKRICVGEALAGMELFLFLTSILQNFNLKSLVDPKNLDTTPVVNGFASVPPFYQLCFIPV

[10] = system: Leishmania infantum; test: Antileishmanial activity against Leishmania infantum amastigote form assessed as parasite growth inhibition at 50 uM after 72 hrs by steady-Glo reagent based assay relative to control; type: functional; conditions: for inhibition of growth at 50 µM: read-out: GI
Procedure, shortened: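 Intramacrophage L. infantum amastigotes in THP-1-derived macrophages, tested at 50 μM or in dose-response. Plates held 72 h at 37 °C, 5% CO2. Medium was replaced by PBS, macrophages lysed, and parasites read by Steady-Glo luminescence. High-content imaging gave host cell number, infection ratio (infected/total cells) and parasites per infected cell. Values are means of at least two independent experiments.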

[11] = Cytotoxicity against human A549 cells assessed as growth inhibition at 10 uM after 48 hrs by CellTiter-Glo assay relative to control; values are per cent of control; conditions: A549 cells
[12] = system: Trypanosoma brucei; test: Potentiation of methotrexate-induced antitrypanosomal activity against Trypanosoma brucei Lister 427 bloodstream form at 10 uM after 72 hrs by resazurin dye-based assay; type: functional
[13] = biological target: T1, Pteridine reductase, putative (Trypanosoma brucei) (UniProt Q581W1); test: Inhibition of Trypanosoma brucei PTR1 at 50 uM using H2B as substrate in presence of NADPH by photometric analysis relative to control
T1 sequence (whole entry): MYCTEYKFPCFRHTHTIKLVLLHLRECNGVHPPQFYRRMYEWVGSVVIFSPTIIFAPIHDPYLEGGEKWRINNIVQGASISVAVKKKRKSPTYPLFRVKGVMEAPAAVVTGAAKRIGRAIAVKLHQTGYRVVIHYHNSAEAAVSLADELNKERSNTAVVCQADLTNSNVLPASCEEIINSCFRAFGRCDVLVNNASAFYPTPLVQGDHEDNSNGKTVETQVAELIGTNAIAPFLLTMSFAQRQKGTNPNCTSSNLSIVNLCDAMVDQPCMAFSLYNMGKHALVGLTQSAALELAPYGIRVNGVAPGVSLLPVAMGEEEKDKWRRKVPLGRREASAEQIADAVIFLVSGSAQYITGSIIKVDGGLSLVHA

[14] = system: Trypanosoma brucei; test: Potentiation of methotrexate-induced antitrypanosomal activity against Trypanosoma brucei Lister 427 bloodstream form at 10 uM after 72 hrs by resazurin dye-based assay relative to control; type: functional
[15] = biological target: T2, CYP1A2 (Homo sapiens, UniProt P05177); test: Inhibition of human microsomal CYP1A2 expressed in baculovirus infected BTI-TN-5B1-4 cells at 10 uM incubated for 30 mins by luciferase assay relative to control; type: ADME; procedure, shortened: as §1
T2 sequence (P05177 whole entry): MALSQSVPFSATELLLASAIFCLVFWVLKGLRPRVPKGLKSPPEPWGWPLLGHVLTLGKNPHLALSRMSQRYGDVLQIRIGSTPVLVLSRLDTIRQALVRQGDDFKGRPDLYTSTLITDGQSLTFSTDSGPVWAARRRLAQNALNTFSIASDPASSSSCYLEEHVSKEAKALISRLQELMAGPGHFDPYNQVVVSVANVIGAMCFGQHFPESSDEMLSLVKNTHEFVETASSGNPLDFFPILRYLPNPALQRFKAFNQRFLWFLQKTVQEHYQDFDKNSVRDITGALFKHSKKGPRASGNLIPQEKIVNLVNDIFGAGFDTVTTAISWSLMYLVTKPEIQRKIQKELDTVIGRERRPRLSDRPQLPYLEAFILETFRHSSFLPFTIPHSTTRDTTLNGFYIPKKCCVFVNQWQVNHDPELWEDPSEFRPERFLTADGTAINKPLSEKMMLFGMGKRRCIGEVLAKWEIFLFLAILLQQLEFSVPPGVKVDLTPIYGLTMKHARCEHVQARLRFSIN

[16] = biological target: T3, Pteridine reductase 1 (Leishmania major) (UniProt Q01782); test: Inhibition of Leishmania major PTR1 at 50 uM using H2B as substrate in presence of NADPH by photometric analysis relative to control
T3 sequence (whole entry): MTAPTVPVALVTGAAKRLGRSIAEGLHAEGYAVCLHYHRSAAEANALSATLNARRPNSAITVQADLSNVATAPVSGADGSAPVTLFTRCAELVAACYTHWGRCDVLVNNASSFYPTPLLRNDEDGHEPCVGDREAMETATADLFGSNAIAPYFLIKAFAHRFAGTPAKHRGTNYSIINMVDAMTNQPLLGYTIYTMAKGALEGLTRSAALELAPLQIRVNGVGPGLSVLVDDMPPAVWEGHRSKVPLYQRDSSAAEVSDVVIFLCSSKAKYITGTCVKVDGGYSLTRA

[17] = biological target: Aurora kinase B (Homo sapiens, UniProt Q96GD4); test: Inhibition of recombinant full-length human aurora B kinase expressed in baculovirus system at 10 uM using MBP as substrate incubated for 45 mins by ADP-glo kinase assay; conditions: probe MBP
Aurora kinase B, sequence (Q96GD4 whole entry): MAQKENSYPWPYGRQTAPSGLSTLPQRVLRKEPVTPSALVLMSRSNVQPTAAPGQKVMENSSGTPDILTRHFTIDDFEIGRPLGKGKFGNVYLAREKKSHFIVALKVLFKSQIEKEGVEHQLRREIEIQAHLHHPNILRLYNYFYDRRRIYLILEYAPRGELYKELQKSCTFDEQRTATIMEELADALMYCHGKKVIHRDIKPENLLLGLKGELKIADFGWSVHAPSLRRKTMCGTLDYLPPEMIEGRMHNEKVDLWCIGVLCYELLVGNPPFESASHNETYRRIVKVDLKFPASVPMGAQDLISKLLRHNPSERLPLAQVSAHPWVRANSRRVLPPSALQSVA
Procedure, shortened: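 Aurora B activity measured as ADP formation via coupled luciferase ADP-Glo luminescence; single-point at 10 μM, triplicate.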

[18] = system: Trypanosoma brucei; test: Antitrypanosomal activity against Trypanosoma brucei Lister 427 bloodstream form after 72 hrs by SYBR Green assay; type: functional, organism-based; conditions: Lister 427, 72 h
[19] = biological target: hERG (KCNH2) (Homo sapiens, UniProt Q12809); test: Inhibition of human ERG at 10 uM incubated for 2 hrs by fluorescence polarisation assay relative to control
hERG (KCNH2), sequence (Q12809 whole entry): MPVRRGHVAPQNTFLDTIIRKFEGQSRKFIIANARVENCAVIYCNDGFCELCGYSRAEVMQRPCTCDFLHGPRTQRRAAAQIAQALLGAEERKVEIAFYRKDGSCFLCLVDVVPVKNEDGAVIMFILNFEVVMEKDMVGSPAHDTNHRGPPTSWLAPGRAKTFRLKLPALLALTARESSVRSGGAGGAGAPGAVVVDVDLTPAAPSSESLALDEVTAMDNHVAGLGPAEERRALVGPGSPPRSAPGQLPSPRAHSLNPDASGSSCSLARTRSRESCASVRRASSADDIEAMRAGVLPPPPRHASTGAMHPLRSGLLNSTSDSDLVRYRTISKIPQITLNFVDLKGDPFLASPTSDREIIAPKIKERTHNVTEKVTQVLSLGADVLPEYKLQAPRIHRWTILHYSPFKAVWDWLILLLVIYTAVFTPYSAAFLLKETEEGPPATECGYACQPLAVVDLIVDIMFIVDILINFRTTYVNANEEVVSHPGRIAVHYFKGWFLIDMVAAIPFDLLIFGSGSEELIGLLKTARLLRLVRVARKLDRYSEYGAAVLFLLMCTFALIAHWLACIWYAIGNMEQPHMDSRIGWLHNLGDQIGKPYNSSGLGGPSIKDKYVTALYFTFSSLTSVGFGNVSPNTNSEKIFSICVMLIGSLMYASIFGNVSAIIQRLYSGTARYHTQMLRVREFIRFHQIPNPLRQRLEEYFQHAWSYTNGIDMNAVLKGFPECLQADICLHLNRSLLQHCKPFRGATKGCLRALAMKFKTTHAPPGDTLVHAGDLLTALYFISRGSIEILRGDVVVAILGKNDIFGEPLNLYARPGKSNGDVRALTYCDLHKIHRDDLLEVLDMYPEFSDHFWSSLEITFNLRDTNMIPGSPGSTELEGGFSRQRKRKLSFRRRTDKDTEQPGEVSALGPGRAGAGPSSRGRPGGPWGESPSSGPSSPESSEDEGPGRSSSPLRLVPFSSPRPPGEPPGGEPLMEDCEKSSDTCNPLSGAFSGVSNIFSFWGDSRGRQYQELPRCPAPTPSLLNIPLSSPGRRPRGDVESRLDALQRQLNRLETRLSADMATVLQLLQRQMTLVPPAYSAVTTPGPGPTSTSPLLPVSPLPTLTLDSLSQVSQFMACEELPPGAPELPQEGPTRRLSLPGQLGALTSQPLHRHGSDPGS

[20] = biological target: CYP2C19 (Homo sapiens, UniProt P33261); test: Inhibition of human microsomal CYP2C19 expressed in baculovirus infected BTI-TN-5B1-4 cells at 10 uM incubated for 30 mins by luciferase assay relative to control; type: ADME; procedure, shortened: as §1
CYP2C19, sequence (P33261 whole entry): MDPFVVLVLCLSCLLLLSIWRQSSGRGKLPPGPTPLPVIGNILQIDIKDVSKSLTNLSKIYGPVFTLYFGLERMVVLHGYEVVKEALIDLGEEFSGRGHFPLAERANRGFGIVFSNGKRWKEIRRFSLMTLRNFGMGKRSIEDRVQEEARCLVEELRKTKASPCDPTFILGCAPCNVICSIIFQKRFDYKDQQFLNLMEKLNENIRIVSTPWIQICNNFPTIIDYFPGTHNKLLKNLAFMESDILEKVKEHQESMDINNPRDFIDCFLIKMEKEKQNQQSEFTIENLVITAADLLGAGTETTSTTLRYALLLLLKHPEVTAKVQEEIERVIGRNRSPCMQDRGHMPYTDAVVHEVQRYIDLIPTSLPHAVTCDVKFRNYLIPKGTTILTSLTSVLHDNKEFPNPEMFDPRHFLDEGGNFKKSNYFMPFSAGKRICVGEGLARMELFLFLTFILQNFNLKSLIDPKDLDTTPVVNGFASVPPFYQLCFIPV

[21] = system: Trypanosoma brucei; test: Antitrypanosomal activity against Trypanosoma brucei Lister 427 bloodstream form at 10 uM after 72 hrs by resazurin dye-based assay relative to control; type: functional
[22] = system: Trypanosoma cruzi; test: Antitrypanosomal activity against Trypanosoma cruzi amastigote form infected in human U2OS cells assessed as parasite growth inhibition after 72 hrs; type: functional, organism-based; procedure, shortened: as §2
[23] = Cytotoxicity against human U2OS cells assessed as decrease in viable cells after 72 hrs by cell number count in anti-T. cruzi high content imaging assay; conditions: U2OS cells
[24] = Selectivity index, ratio of CC50 for human U2OS cells to EC50 for Trypanosoma cruzi amastigote form; type: toxicity; conditions: read-out: Ratio CC50/EC50
Procedure, shortened: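 Selectivity index = CC50 in the human host or cytotoxicity cell line divided by parasite EC50.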

Row | Compound | inhibition of growth at 50 µM [1] [%] | inhibition at 0.5 h, 10 µM [2] [%] | inhibition of growth at 50 µM [3] [%] | viability at 72 h, 50 µM [4] [%] | cytotoxicity at 6 h, 10 µM [5] [%] | inhibition at 0.5 h, 10 µM [6] [%] | viability at 72 h, 100 µM [7] [%] | cell growth (% of control) at 48 h, 10 µM [8] [%] | inhibition at 0.5 h, 10 µM [9] [%] | inhibition of growth at 50 µM [10] [%] | cell growth (% of control) at 48 h, 10 µM [11] [%] | PF [12] | inhibition [13] | Activity [14] [%] | inhibition at 0.5 h, 10 µM [15] [%] | inhibition [16] [%] | inhibition at 0.75 h, 10 µM [17] [%] | inhibition at 2 h, 10 µM [19] [%] | inhibition at 0.5 h, 10 µM [20] [%] | Activity [21] [%] | also measured
1 | NC(=S)N/N=C/c1ccccc1O | 97.9 | -4.38 | 86.1 | 58 | -1.49 | -18.9 | 54.7 | 108 | -6.44 | 24.1 | 117 | 1.49 | 13.7% | 62.5 | 18.6 | 7.6 | 6.53 | 4.46 | -20.6 | 17.83 | EC50 [18]: 31.5 µM
2 | NC(=S)N/N=C/c1ccco1 |  | -12.2 | 93.6 | 112 | -4.4 | -43.1 | 92.9 | 106 | -12.2 | 26.9 | 124 | 0.87 | 3.99% | 24 | -0.31 | 14.8 | -8.76 | -7.97 | -43.2 | 3.33 | growth inhibition (GI) [1]: inactive; EC50 [22]: 1.87 µM; CC50 at 72 h [23]: > 44 µM; selectivity ratio [24]: > 1
3 | N/C(S)=N/N=C/c1cccc(Br)c1 | 44.1 | -19.8 | 90.8 | 57.3 | 0.71 | -14.4 | 79.3 | 120 | -7.51 |  | 130 | 2.44 | 14.9% | 61.17 | 66.6 | 18.4 | -16.2 | 10.7 | -35.9 | 0.83 | EC50 [22]: 2.29 µM; CC50 at 72 h [23]: > 44 µM; growth inhibition (GI) [10]: inactive; selectivity ratio [24]: > 1
4 | NC(=S)N/N=C/c1ccc2ncccc2c1 | 84.2 | -13.5 | 53.8 | 72.5 | -6.48 | 2.28 | 63.7 | 143 | 3.32 | 36 | 145 | 3.25 | 11.2% | 91.17 | 25.2 | 12.2 | 0.46 | -13.2 | -34.6 | 3.83 | EC50 [18]: 34.4 µM
5 | NC(=S)N/N=C/c1ccc(-c2ccccc2)cc1 |  | -16.1 | 95.2 | 116 | 16.1 | 26.8 | 46.4 | 104 | 98.4 |  | 138 | 1.85 | inactive | 80.67 | 76.6 | 3.57 | -35.7 | 38.5 | 32.1 | 19.33 | growth inhibition (GI) [1]: inactive; EC50 [22]: 4.17 µM; CC50 at 72 h [23]: > 44 µM; growth inhibition (GI) [10]: inactive; selectivity ratio [24]: > 1
6 | NC(=S)N/N=C/c1csc2ccccc12 | 3.57 | 5.98 | 24.3 | 152 | 12.6 | 22.1 | 44.9 | 95.3 | 14.6 | 24.4 | 101 | 1.16 | 3.09% | 52.33 | 100 | 4.9 | -4.29 | -5.27 | -17.1 | 21 | 

Reference: ChEMBL document CHEMBL4196006, “Aryl thiosemicarbazones for the treatment of trypanosomatidic infections” (Eur J Med Chem, 2018)
